Reference: ChEMBL document CHEMBL4406859, “Antitumor and antiviral activities of 4-substituted 1,2,3-triazolyl-2,3-dibenzyl-L-ascorbic acid derivatives” (Eur J Med Chem, 2019)
The source made the active and inactive calls. The calls are words filed in the database; no cut-off is given here.

Experiments:
A549 = assay: Antiproliferative activity against human A549 cells assessed as reduction in cell viability incubated for 72 hrs by MTT assay; format: functional, cell-based; conditions: A549, 72 h
Procedure, shortened: (§1)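 Cells (ATCC) grown in DMEM with 10 FBS, penicillin/streptomycin, 2 mM glutamine, 37 °C, 5 CO2. 5000 cells/well seeded; after 24 h, freshly prepared dilutions at five concentrations (0.01–100 μM) added for 72 h. MTT read-out; absorbance converted to percentage growth by NIH formulas. Two experiments in quadruplicate; IC50 by linear regression.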

CFPAC-1 = assay: Antiproliferative activity against human CFPAC-1 cells assessed as reduction in cell viability incubated for 72 hrs by MTT assay; format: functional, cell-based; conditions: Homo sapiens, CFPAC-1, 72 h; read-out: IC50; procedure, shortened: as §1
HCT-116 = assay: Antiproliferative activity against human HCT116cells assessed as reduction in cell viability incubated for 72 hrs by MTT assay; format: functional, cell-based; conditions: HCT-116, 72 h; procedure, shortened: as §1
HeLa = assay: Antiproliferative activity against human HeLa cells assessed as reduction in cell viability incubated for 72 hrs by MTT assay; format: functional, cell-based; procedure, shortened: as §1
HepG2 = assay: Antiproliferative activity against human HepG2 cells assessed as reduction in cell viability incubated for 72 hrs by MTT assay; format: functional, cell-based; conditions: HepG2, 72 h; procedure, shortened: as §1
MCF7 = assay: Antiproliferative activity against human MCF7 cells assessed as reduction in cell viability incubated for 72 hrs by MTT assay; format: functional, cell-based; conditions: MCF7, 72 h; procedure, shortened: as §1
SW-620 = assay: Antiproliferative activity against human SW620 cells assessed as reduction in cell viability incubated for 72 hrs by MTT assay; format: functional, cell-based; conditions: SW-620, 72 h; procedure, shortened: as §1
HFF = assay: Cytotoxicity against human HFF cells assessed as reduction in cell viability incubated for 72 hrs by MTT assay; format: cell-based; procedure, shortened: as §1
Cytomegalovirus [1] = assay: Antiviral activity against Cytomegalovirus AD169 infected in human HELF cells assessed as reduction in virus-induced cytopathogenicity incubated for 7 days by Giemsa staining based microscopic analysis; format: functional, organism-based; conditions: Human betaherpesvirus 5, AD169, HELF, 168 h
Procedure, shortened: (§2)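 Confluent HEL fibroblasts infected with CMV (Davis or AD-169) at 100 PFU/well for 2 h. Residual virus removed, then medium with graded compound concentrations added (duplicate). Incubated 7 days at 37 °C. Cytopathogenicity scored microscopically after ethanol fixation and Giemsa staining. EC50 read from plots of % cytopathogenicity versus concentration.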

Cytomegalovirus [2] = assay: Antiviral activity against Cytomegalovirus Davis infected in human HELF cells assessed as reduction in virus-induced cytopathogenicity incubated for 7 days by Giemsa staining based microscopic analysis; format: functional, organism-based; conditions: Human betaherpesvirus 5, Davis, 168 h; procedure, shortened: as §2
Human alphaherpesvirus 3 [3] = assay: Antiviral activity against thymidine kinase deficient Varicella zoster virus infected in human HELF cells assessed as reduction in virus-induced cytopathogenicity incubated for 7 days by Giemsa staining based microscopic analysis; format: functional, organism-based; conditions: Human alphaherpesvirus 3, HELF, 168 h
Human alphaherpesvirus 3 [4] = assay: Antiviral activity against thymidine kinase positive Varicella zoster virus infected in human HELF cells assessed as reduction in virus-induced cytopathogenicity incubated for 7 days by Giemsa staining based microscopic analysis; format: functional, organism-based; conditions: Human alphaherpesvirus 3, HELF, 168 h
[5] = Cytotoxicity against human HELF cells assessed as minimum cytotoxic concentration by observing alteration in cell morphology incubated for 3 days by microscopic analysis; format: cell-based; conditions: HELF cells
Procedure, shortened: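 Read-out is the minimum cytotoxic concentration (MCC): the lowest compound concentration giving a microscopically detectable change in cell morphology. Measured on confluent human embryonic lung (HEL) fibroblast cultures exposed to a range of compound concentrations.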

[6] = Cytotoxicity against human HELF cells assessed as reduction in cell viability incubated for 3 days by coulter counter method; format: cell-based; conditions: 72 h
Procedure, shortened: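 HEL cells seeded at 5 x 10^3/well and allowed to proliferate 24 h, then exposed to graded compound concentrations for 3 days at 37 °C. Cell number counted with a Coulter counter.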

Influenza A virus [7] = assay: Antiviral activity against Influenza A virus (A/Ned/378/05(H1N1)) infected in dog MDCK cells assessed as reduction in virus-induced cytopathogenicity incubated for 7 days by microscopic analysis; format: functional, organism-based
Influenza A virus H3N2 [8] = assay: Antiviral activity against Influenza A virus (A/HK/7/87(H3N2)) infected in dog MDCK cells assessed as reduction in virus-induced cytopathogenicity incubated for 7 days by microscopic analysis; format: functional, organism-based; conditions: A/Hong Kong/7/1987(H3N2)
Influenza B virus [9] = assay: Antiviral activity against Influenza B virus (B/Ned/537/05) infected in dog MDCK cells assessed as reduction in virus-induced cytopathogenicity incubated for 7 days by microscopic analysis; format: functional, organism-based
Influenza A virus [10] = assay: Antiviral activity against Influenza A virus (A/Ned/378/05(H1N1)) infected in dog MDCK cells assessed as reduction in virus-induced cytopathogenicity incubated for 7 days by MTS assay; format: functional, organism-based
Influenza A virus H3N2 [11] = assay: Antiviral activity against Influenza A virus (A/HK/7/87(H3N2)) infected in dog MDCK cells assessed as reduction in virus-induced cytopathogenicity incubated for 7 days by MTS assay; format: functional, organism-based; conditions: A/Hong Kong/7/1987(H3N2)
Influenza B virus [12] = assay: Antiviral activity against Influenza B virus (B/Ned/537/05) infected in dog MDCK cells assessed as reduction in virus-induced cytopathogenicity incubated for 7 days by MTS assay; format: functional, organism-based
Human alphaherpesvirus 1 [13] = assay: Antiviral activity against Herpes simplex virus 1 KOS infected in human HELF cells assessed as reduction in virus-induced cytopathogenicity incubated for 7 days by microscopic analysis; format: functional, organism-based; conditions: strain KOS
Human alphaherpesvirus 2 = assay: Antiviral activity against Herpes simplex virus 2 G infected in human HELF cells assessed as reduction in virus-induced cytopathogenicity incubated for 7 days by microscopic analysis; format: functional, organism-based
Human alphaherpesvirus 1 [14] = assay: Antiviral activity against Herpes simplex virus 1 TK-KOS-ACV infected in human HELF cells assessed as reduction in virus-induced cytopathogenicity incubated for 7 days by microscopic analysis; format: functional, organism-based
Human adenovirus 2 = assay: Antiviral activity against Human adenovirus 2 infected in human HELF cells assessed as reduction in virus-induced cytopathogenicity incubated for 7 days by microscopic analysis; format: functional, organism-based
Human coronavirus 229E = assay: Antiviral activity against Human coronavirus 229E infected in human HELF cells assessed as reduction in virus-induced cytopathogenicity incubated for 7 days by microscopic analysis; format: functional, organism-based
Coxsackievirus B4 = assay: Antiviral activity against Human coxsackievirus B4 infected in vero cells assessed as reduction in virus-induced cytopathogenicity incubated for 7 days by microscopic analysis; format: functional, organism-based
Reovirus sp. = assay: Antiviral activity against Reovirus infected in vero cells assessed as reduction in virus-induced cytopathogenicity incubated for 7 days by microscopic analysis; format: functional, organism-based
Sindbis virus = assay: Antiviral activity against Sindbis virus infected in vero cells assessed as reduction in virus-induced cytopathogenicity incubated for 7 days by microscopic analysis; format: functional, organism-based
[15] = Cytotoxicity against dog MDCK cells assessed as minimum cytotoxic concentration by observing alteration in cell morphology incubated for 3 days by microscopic analysis; format: cell-based, Canis lupus familiaris
MDCK = assay: Cytotoxicity against dog MDCK cells assessed as reduction in cell viability incubated for 3 days by coulter counter method; format: cell-based, Canis lupus familiaris; conditions: mdck, 72 h

COc1ccc(-c2cn(C/C=C3\OC(=O)C(OCc4ccccc4)=C3OCc3ccccc3)nn2)cc1
IC50 (A549): > 100 µM
IC50 (CFPAC-1): > 100 µM
IC50 (HCT-116): > 100 µM
IC50 (HeLa): > 100 µM
IC50 (HepG2): > 100 µM
IC50 (MCF7): 39.1 µM
IC50 (SW-620): > 100 µM
IC50 (HFF): > 100 µM
EC50 (Cytomegalovirus [1]): 20 µM
EC50 (Cytomegalovirus [2]): 5.74 µM
EC50 (Human alphaherpesvirus 3 [3]): > 100 µM
EC50 (Human alphaherpesvirus 3 [4]): > 100 µM
MCC at 72 h [5]: > 100 µM
CC50 [6]: > 100 µM
Activity (Influenza A virus [7]): inactive
Activity (Influenza A virus H3N2 [8]): inactive
Activity (Influenza B virus [9]): inactive
Activity (Influenza A virus [10]): inactive
Activity (Influenza A virus H3N2 [11]): inactive
Activity (Influenza B virus [12]): inactive
Activity (Human alphaherpesvirus 1 [13]): inactive
Activity (Human alphaherpesvirus 2): inactive
Activity (Human alphaherpesvirus 1 [14]): inactive
Activity (Human adenovirus 2): inactive
Activity (Human coronavirus 229E): inactive
Activity (Coxsackievirus B4): inactive
Activity (Reovirus sp.): inactive
Activity (Sindbis virus): inactive

NC12CC3CC(CC(C3)C1)C2 [AMANTADINE]
EC50 (Influenza A virus [7]; Influenza A virus, A/Ned/378/05(H1N1), MDCK, 168 h): 20 µM
EC50 (Influenza A virus H3N2 [8]; 168 h): 0.2 µM
EC50 (Influenza B virus [9]; 168 h): > 100 µM
EC50 (Influenza A virus [10]): 22.6 µM
EC50 (Influenza A virus H3N2 [11]; 168 h): 0.03 µM
EC50 (Influenza B virus [12]; 168 h): > 100 µM
MCC at 72 h [15]: > 100 µM
CC50 (MDCK): > 100 µM

COc1ccccc1-c1cn(C/C=C2\OC(=O)C(OCc3ccccc3)=C2OCc2ccccc2)nn1
IC50 (A549): > 100 µM
IC50 (CFPAC-1): > 100 µM
IC50 (HCT-116): > 100 µM
IC50 (HeLa): > 100 µM
IC50 (HepG2): > 100 µM
IC50 (MCF7): > 100 µM
IC50 (SW-620): > 100 µM
IC50 (HFF): > 100 µM
EC50 (Cytomegalovirus [1]): > 100 µM
EC50 (Cytomegalovirus [2]): 10.8 µM
EC50 (Human alphaherpesvirus 3 [3]): > 20 µM
EC50 (Human alphaherpesvirus 3 [4]): > 100 µM
MCC at 72 h [5]: 100 µM
CC50 [6]: 4.29 µM
Activity (Influenza A virus [7]): inactive
Activity (Influenza A virus H3N2 [8]): inactive
Activity (Influenza B virus [9]): inactive
Activity (Influenza A virus [10]): inactive
Activity (Influenza A virus H3N2 [11]): inactive
Activity (Influenza B virus [12]): inactive
Activity (Human alphaherpesvirus 1 [13]): inactive
Activity (Human alphaherpesvirus 2): inactive
Activity (Human alphaherpesvirus 1 [14]): inactive
Activity (Human adenovirus 2): inactive
Activity (Human coronavirus 229E): inactive
Activity (Coxsackievirus B4): inactive
Activity (Reovirus sp.): inactive
Activity (Sindbis virus): inactive

CC(C)(C)c1cn(C/C=C2\OC(=O)C(OCc3ccccc3)=C2OCc2ccccc2)nn1
IC50 (A549): 5.25 µM
IC50 (CFPAC-1): > 100 µM
IC50 (HCT-116): 47.3 µM
IC50 (HeLa): > 100 µM
IC50 (HepG2): 62.2 µM
IC50 (MCF7): 4.93 µM
IC50 (SW-620): 20.7 µM
IC50 (HFF): 49.9 µM
EC50 (Cytomegalovirus [1]): 8.94 µM
EC50 (Cytomegalovirus [2]): 5.2 µM
EC50 (Human alphaherpesvirus 3 [3]): 10 µM
EC50 (Human alphaherpesvirus 3 [4]): 11.7 µM
MCC at 72 h [5]: 100 µM
CC50 [6]: 55.5 µM
Activity (Influenza A virus [7]): inactive
Activity (Influenza A virus H3N2 [8]): inactive
Activity (Influenza B virus [9]): inactive
Activity (Influenza A virus [10]): inactive
Activity (Influenza A virus H3N2 [11]): inactive
Activity (Influenza B virus [12]): inactive
Activity (Human alphaherpesvirus 1 [13]): inactive
Activity (Human alphaherpesvirus 2): inactive
Activity (Human alphaherpesvirus 1 [14]): inactive
Activity (Human adenovirus 2): inactive
Activity (Human coronavirus 229E): inactive
Activity (Coxsackievirus B4): inactive
Activity (Reovirus sp.): inactive
Activity (Sindbis virus): inactive

O=C1O/C(=C\Cn2cc(-c3cccc(O)c3)nn2)C(OCc2ccccc2)=C1OCc1ccccc1
IC50 (A549): 23.3 µM
IC50 (CFPAC-1): 33.7 µM
IC50 (HCT-116): 63.6 µM
IC50 (HeLa): 74.8 µM
IC50 (HepG2): 61.7 µM
IC50 (MCF7): 27.8 µM
IC50 (SW-620): 69.8 µM
IC50 (HFF): 42.6 µM
EC50 (Cytomegalovirus [1]): 9.36 µM
EC50 (Cytomegalovirus [2]): 8.94 µM
EC50 (Human alphaherpesvirus 3 [3]): 14.7 µM
EC50 (Human alphaherpesvirus 3 [4]): 11.6 µM
MCC at 72 h [5]: 100 µM
CC50 [6]: 11.1 µM
Activity (Influenza A virus [7]): inactive
Activity (Influenza A virus H3N2 [8]): inactive
Activity (Influenza B virus [9]): inactive
Activity (Influenza A virus [10]): inactive
Activity (Influenza A virus H3N2 [11]): inactive
Activity (Influenza B virus [12]): inactive
Activity (Human alphaherpesvirus 1 [13]): inactive
Activity (Human alphaherpesvirus 2): inactive
Activity (Human alphaherpesvirus 1 [14]): inactive
Activity (Human adenovirus 2): inactive
Activity (Human coronavirus 229E): inactive
Activity (Coxsackievirus B4): inactive
Activity (Reovirus sp.): inactive
Activity (Sindbis virus): inactive
